Assay results as given in ChEMBL document CHEMBL4028906, “Allosteric Inhibitors of SHP2 with Therapeutic Potential for Cancer Treatment” (J Med Chem, 2017).
Activity calls are given as the source filed them. No cut-off for these calls is given here.

Key:
[1] = target: Tyrosine-protein phosphatase non-receptor type 6 (Homo sapiens, UniProt P29350); test: Inhibition of SHP1 (unknown origin) expressed in Escherichia coli BL21(DE3) using DIFMUP as substrate preincubated for 20 mins followed by substrate addition measured after 20 mins by phosphatase assay
How it was run: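 Phosphatases purified from E. coli and run as for SHP2 E76A: 20 min room-temperature preincubation with compound in 0.1 M sodium acetate pH 5.0, then DIFMUP at each enzyme's Km, 20 min, fluorescence 358/455 nm. Eight 3-fold dilutions in duplicate; IC50 from at least three independent experiments.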

Homo sapiens = organism: Homo sapiens; test: Selectivity ratio of IC50 for MKP3 (unknown origin) expressed in Escherichia coli BL21(DE3) to IC50 for SHP2 E76A mutant (unknown origin) expressed in Escherichia coli BL21(DE3)
How it was run: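 Ratio of IC50 values from one DIFMUP fluorescence assay (Ex/Em 358/455), room temperature, 0.1 M sodium acetate pH 5.0. His-tagged SHP2 E76A (1.5 nM) or counter-phosphatase purified from E. coli, preincubated 20 min with compound (eight 3-fold dilutions), then DIFMUP added for 20 min. DIFMUP was at Km for each counter-phosphatase. Duplicates; IC50 from at least three independent experiments.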

NCI-H1975 = test: Antiproliferative activity against human NCI-H1975 cells at 3 to 6 uM after 2 days by CellTiter-Glo assay; format: functional, cell-based
How it was run: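 3000 cells/well in 96-well plates, grown overnight, then inhibitor at indicated concentrations for 2 days (48 h). Viability by CellTiter-Glo; mean±s.d., n=3.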

Chain of Tyrosine-protein phosphatase non-receptor type 6 (P29350 whole entry): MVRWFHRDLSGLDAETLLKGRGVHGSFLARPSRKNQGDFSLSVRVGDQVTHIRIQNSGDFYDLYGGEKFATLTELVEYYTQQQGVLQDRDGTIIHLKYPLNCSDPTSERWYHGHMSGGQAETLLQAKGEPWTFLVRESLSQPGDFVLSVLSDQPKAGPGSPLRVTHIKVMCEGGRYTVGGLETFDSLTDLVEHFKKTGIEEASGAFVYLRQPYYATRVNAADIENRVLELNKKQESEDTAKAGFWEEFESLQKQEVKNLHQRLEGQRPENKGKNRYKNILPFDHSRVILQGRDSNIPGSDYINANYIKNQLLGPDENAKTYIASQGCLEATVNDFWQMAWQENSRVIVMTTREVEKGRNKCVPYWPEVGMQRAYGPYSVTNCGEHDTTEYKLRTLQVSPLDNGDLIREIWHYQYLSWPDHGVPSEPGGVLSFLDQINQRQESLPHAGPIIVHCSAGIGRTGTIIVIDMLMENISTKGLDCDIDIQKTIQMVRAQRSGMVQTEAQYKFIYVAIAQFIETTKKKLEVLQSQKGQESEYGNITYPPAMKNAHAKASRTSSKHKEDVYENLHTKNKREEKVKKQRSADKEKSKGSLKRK

Which IC50 [1] does the source give for `CC1(N)CCN(c2nc(-c3ccc4cc(Br)ccc4c3)cs2)CC1` here?
Its IC50 is 34.6 µM.

What about the Ratio IC50 (Homo sapiens) of the same compound?
Its Ratio IC50 is greater than 30.

And the Activity (NCI-H1975)?
The Activity was “Active”.
